Measurements: ChEMBL document CHEMBL1128460, “Design, synthesis, and structure-activity relationships of a new series of alpha-adrenergic agonists: spiro[(1,3-diazacyclopent-1-ene)-5,2'-(1',2',3',4'- tetrahydronaphthalene)]” (J Med Chem, 1995)

What was measured:
Canis familiaris [1] = species: Canis familiaris; assay: Maximal contractile response obtained with the agonist (expressed as a percentage of the maximal contraction to phenylephrine in the dog femoral artery); assay type: functional, Canis lupus familiaris
Outline: (§1)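 Vessel segments from mongrel dogs (15–25 kg) anesthetized with pentobarbital (30 mg/kg iv), mounted for isometric tension in physiological saline. Equilibrated 90 min with bath changes every 30 min, rauwolscine (10^-7 M) present throughout. Primed with KCl (100 mM), then phenylephrine (1 µM). Agonist concentration–response curves run at half-log steps, giving EC50 (µM) and Emax as % of phenylephrine maximum; mean ±SD.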

Canis familiaris [2] = species: Canis familiaris; assay: Maximal contractile response obtained with the agonist (expressed as a percentage of the maximal contraction to phenylephrine in the dog saphenous vein); assay type: functional, Canis lupus familiaris; outline: as §1
[3] = biological target: T1, Adrenergic receptor alpha (Rattus norvegicus) (UniProt P15823+P23944+P43140+P22086+P19328+P22909); assay: Alpha adrenergic activity was evaluated as concentration (iv) which increases the arterial pressure by 20 mmHg in the pithed rat; assay type: functional, organism-based; settings: Artery
[4] = ratio of C20 obtained in the absence or presence of [C20 ( 0.1 mg of prazosin ) / C20 (control)]; assay type: functional
Outline: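 Pithed rats pretreated with tertatolol (100 mg/kg), then 10 min later with prazosin (100 µg/kg). Cumulative iv agonist doses given another 10 min later at 20 s intervals. Arterial pressure recorded, C20 (dose giving +20 mmHg) determined. Ratio calculated as C20(prazosin)/C20(control); 3–6 determinations.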

[5] = ratio of C20 obtained in the absence or presence of [C20 (1 mg of yohimbine.) / C20 (control)]; assay type: functional
Outline: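 Pithed rat arterial pressure assay with tertatolol (100 mg/kg) pretreatment, then yohimbine (1 mg/kg) 10 min later. Cumulative iv agonist doses given at 20 s intervals after a further 10 min, C20 (+20 mmHg dose) obtained. Ratio expressed as C20(yohimbine)/C20(control); 3–6 determinations.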

[6] = biological target: T1, Adrenergic receptor alpha (Rattus norvegicus); assay: Alpha adrenergic activity was evaluated as maximal pressure response caused by agonist, expressed in mmHg (the maximum obtained with phenylephrine is 150 mmHg).; assay type: functional
Canis familiaris [7] = species: Canis familiaris; assay: Effective concentration for the agonist in the isolated blood vessel using in vitro saphenous vein; assay type: functional; settings: Canis lupus familiaris; outline: as §1
[8] = Ratio of C20 (pithed rat) to that of EC50(saphenous vein); assay type: functional
[9] = biological target: T2, Adrenergic receptor alpha-1 (Rattus norvegicus, UniProt P15823+P23944+P43140); assay: Displacement of [3H]prazosin from rat cortex Alpha-1 adrenergic receptor
T2 sequence (P15823 whole entry): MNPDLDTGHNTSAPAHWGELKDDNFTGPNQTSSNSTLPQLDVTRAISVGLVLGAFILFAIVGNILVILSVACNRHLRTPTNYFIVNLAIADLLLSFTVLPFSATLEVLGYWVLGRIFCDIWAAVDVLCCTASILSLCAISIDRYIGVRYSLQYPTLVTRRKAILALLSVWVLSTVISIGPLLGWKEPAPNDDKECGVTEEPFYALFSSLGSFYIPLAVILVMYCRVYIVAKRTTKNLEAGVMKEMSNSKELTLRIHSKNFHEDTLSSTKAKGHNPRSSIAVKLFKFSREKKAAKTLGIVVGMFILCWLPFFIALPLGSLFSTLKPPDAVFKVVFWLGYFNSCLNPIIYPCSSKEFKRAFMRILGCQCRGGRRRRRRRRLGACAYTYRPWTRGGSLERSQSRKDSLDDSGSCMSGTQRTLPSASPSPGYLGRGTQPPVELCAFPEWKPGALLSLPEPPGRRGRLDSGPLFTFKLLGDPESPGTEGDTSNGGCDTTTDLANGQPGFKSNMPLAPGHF
T2 sequence (P23944 whole entry): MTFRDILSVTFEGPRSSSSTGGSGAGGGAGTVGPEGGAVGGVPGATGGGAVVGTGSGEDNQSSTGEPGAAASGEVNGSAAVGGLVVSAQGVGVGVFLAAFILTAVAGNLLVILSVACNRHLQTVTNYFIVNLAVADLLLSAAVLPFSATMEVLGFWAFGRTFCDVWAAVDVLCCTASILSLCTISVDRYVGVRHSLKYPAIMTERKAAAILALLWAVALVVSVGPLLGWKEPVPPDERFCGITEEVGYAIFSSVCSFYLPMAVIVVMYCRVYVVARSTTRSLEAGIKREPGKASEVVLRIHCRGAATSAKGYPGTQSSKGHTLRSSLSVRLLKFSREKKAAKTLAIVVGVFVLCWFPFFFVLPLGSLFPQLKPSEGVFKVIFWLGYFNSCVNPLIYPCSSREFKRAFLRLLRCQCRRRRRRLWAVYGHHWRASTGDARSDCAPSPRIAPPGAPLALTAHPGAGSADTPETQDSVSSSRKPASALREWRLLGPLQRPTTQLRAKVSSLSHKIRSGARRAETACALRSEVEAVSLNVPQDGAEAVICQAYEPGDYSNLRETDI
T2 sequence (P43140 whole entry): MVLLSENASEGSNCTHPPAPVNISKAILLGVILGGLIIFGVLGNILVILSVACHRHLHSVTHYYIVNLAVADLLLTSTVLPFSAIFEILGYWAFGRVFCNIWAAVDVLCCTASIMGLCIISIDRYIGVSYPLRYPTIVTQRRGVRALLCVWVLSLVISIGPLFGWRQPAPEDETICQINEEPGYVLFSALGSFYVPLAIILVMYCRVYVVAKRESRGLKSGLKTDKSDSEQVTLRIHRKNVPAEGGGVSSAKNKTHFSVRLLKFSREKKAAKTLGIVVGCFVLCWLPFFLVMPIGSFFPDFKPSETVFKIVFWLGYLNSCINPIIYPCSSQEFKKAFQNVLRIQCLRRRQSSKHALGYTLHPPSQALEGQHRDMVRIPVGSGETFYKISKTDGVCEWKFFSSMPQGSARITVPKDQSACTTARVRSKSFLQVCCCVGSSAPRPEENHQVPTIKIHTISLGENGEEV
Outline: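 Rat cortex membranes labelled with [3H]prazosin (0.3 nM), nonspecific binding with prazosin (10 µM). Nine drug concentrations spanning 3 log units, IC50 by log-probit analysis. Ki by Cheng–Prusoff using Kd from Scatchard saturation. At least three independent experiments in duplicate.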

[10] = biological target: T3, Alpha-2B adrenergic receptor (Rattus norvegicus, UniProt P19328); assay: Binding affinity towards Alpha-2B adrenergic receptor in neonatal rat lung using [3H]-RX-821002 as radioligand
T3 sequence (P19328 whole entry): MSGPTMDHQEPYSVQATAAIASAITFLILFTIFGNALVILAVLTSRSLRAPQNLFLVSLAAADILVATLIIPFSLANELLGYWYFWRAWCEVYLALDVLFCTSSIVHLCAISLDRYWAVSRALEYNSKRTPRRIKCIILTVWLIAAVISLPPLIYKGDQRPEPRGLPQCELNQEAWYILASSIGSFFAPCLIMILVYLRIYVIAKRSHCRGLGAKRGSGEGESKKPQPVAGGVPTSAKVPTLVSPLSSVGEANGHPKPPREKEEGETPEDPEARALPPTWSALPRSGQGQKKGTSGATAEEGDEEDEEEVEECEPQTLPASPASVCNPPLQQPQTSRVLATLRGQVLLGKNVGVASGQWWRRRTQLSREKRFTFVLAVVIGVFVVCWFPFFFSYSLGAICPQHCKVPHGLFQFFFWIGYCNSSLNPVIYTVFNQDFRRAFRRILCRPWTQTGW
Outline: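 Neonatal rat lung membranes with [3H]RX821002 (0.5 nM), nonspecific binding with phentolamine (10 µM). Nine concentrations over 3 log units, IC50 by log-probit, Ki by Cheng–Prusoff with Scatchard-derived Kd. ≥3 independent experiments in duplicate.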

[11] = biological target: T4, Alpha-2A adrenergic receptor (Homo sapiens, UniProt P08913); assay: Binding affinity towards Alpha-2A adrenergic receptor in human platelets using [3H]RX-821002 as radioligand
T4 sequence (P08913 whole entry): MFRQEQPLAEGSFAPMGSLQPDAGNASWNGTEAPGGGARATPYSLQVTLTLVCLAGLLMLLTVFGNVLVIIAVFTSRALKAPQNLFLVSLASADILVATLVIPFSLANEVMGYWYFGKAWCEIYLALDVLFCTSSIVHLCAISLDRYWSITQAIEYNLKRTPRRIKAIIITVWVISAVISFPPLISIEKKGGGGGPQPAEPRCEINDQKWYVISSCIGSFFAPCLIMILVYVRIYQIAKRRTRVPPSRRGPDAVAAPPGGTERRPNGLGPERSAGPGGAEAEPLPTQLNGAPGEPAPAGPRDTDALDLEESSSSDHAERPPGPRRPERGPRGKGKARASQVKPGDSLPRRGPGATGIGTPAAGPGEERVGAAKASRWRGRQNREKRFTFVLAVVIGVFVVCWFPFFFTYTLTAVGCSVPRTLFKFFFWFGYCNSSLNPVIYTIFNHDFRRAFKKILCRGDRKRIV
Outline: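 Human platelet membranes with [3H]RX821002 (1.5 nM), nonspecific binding with phentolamine (10 µM). Displacement at nine concentrations spanning 3 orders of magnitude, IC50 by log-probit analysis, converted to Ki using Scatchard Kd. ≥3 independent duplicate experiments.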

Canis familiaris [12] = species: Canis familiaris; assay: Effective concentration for the agonist in the isolated blood vessel using in vitro femoral artery; assay type: functional; settings: Canis lupus familiaris; outline: as §1
[13] = Ratio of C20 (pithed rat) to that of EC50 (saphenous vein); assay type: functional

| C20 [3] | Max [6] | EC50 (Canis familiaris [7]) | Ki [9] | Ki [10] | Ki [11] | EC50 (Canis familiaris [12]) | Structure (SMILES) | Emax (Canis familiaris [1]) | Emax (Canis familiaris [2]) | Ratio [4] | Ratio [5] | Ratio [8] | Ratio [13] |
| --- | --- | --- | --- | --- | --- | --- | --- | --- | --- | --- | --- | --- | --- |
| 1060 µg/kg | 73 mmHg | – | – | – | – | – | CC1=NCC2(CCc3ccccc3C2)N1C (stereo unspecified) | 0 | 0 | 1 | 1.1 | – | – |
| 4 µg/kg | 120 mmHg | 1300 nM | 14400 nM | 275 nM | 34 nM | 7500 nM | C1=NCC2(CCc3ccccc3C2)N1 (stereo unspecified) | 19 | 99 | 2 | 5.3 | – | – |
| 675 µg/kg | 73 mmHg | – | – | – | – | – | CN1C=NCC12CCc1ccccc1C2 (stereo unspecified) | 0 | 0 | 1.55 | 1.9 | – | – |

More lines, now with the values behind:

| Structure (SMILES) | C20 [3] | Max [6] | EC50 (Canis familiaris [7]) | Ki [9] | Ki [10] | Ki [11] | EC50 (Canis familiaris [12]) | Emax (Canis familiaris [1]) | Emax (Canis familiaris [2]) | Ratio [4] | Ratio [5] | Ratio [8] | Ratio [13] |
| --- | --- | --- | --- | --- | --- | --- | --- | --- | --- | --- | --- | --- | --- |
| C1=NCC2(CCc3cc4c(cc3C2)CCC4)N1 (stereo unspecified) | 74 µg/kg | 68 mmHg | 70 nM | – | – | – | – | 0 | 17 | 1.1 | 5 | 1057 | – |
| Cc1ccc2c(c1)CC1(CC2)CN=CN1 (stereo unspecified) | 8 µg/kg | 111 mmHg | 260 nM | 1000 nM | 50 nM | 7 nM | 74000 nM | 5 | 64 | – | – | – | 31 |
